Laboratory results taken from ChEMBL document CHEMBL1127640, “Synthesis and evaluation of 7 alpha-iodo-5 alpha-dihydrotestosterone as a potential radioligand for androgen receptor” (J Med Chem, 1994).

Legend:
[1] = molecular target: T1, Progesterone receptor (Homo sapiens) (UniProt P06401); assay: Relative binding affinity for progesterone receptor in MCF-7 cell cytosol extract
T1 sequence (whole entry): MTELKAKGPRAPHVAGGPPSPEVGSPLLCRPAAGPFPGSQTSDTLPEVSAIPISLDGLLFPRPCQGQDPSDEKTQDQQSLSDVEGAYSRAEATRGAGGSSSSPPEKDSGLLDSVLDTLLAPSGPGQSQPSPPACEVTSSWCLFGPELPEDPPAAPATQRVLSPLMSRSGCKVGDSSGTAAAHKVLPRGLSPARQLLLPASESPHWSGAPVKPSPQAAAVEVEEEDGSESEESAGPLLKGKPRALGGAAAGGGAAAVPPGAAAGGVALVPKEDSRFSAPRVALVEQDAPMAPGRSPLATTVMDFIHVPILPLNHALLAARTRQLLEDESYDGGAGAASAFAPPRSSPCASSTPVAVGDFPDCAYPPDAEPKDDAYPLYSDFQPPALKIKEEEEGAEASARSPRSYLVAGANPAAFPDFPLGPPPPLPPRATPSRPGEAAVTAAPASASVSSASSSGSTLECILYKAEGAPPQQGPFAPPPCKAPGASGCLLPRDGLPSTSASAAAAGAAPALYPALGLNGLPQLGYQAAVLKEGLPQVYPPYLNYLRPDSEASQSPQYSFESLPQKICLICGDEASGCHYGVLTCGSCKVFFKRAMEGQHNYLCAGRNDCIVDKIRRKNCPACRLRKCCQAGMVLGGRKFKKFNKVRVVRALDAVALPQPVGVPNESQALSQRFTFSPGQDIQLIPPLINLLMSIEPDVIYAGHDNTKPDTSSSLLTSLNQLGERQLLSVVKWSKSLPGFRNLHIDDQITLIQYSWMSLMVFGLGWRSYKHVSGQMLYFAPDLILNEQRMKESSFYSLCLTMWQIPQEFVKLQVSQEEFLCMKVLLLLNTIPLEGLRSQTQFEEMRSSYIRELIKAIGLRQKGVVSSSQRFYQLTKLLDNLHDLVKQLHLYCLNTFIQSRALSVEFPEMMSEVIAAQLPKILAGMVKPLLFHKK

Rattus norvegicus = organism: Rattus norvegicus; assay: Relative binding affinity for progesterone receptor in rat uterine cytosol extract; details: Uterus
Summary of the method: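 Tissue homogenized in molybdate-free TEGT buffer, and cytosol (105000g supernatant) used at 0.8–1.2 mg/mL protein. Incubation was 20 h at 4 °C with 1.0 nM [3H]R5020 (final) over a competitor range. Bound/free separated on Sephadex LH-20, then scintillation counting.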

Compound | Binding [1] [%] | Binding (Rattus norvegicus) [%]
C[C@]12CC[C@H]3[C@@H](CCC4=CC(=O)CC[C@@]43C)[C@@H]1CC[C@@H]2O | 0.112 | 1.55
C[C@]1(O)CC[C@H]2[C@@H]3CCC4=CC(=O)CCC4=C3C=C[C@@]21C | 98 | 142
C[C@@H]1CC2=CC(=O)CCC2[C@H]2CC[C@@]3(C)[C@@H](CC[C@@]3(O)/C=C/I)[C@H]12 (some centres not stated) | 9.84 | 12.3
CC12CC[C@H]3[C@@H]([C@H](I)C[C@H]4CC(=O)CCC43C)[C@@H]1CCC2O (some centres not stated) | 0.239 | 1.12
C[C@]12CCC(=O)C[C@@H]1CC[C@@H]1[C@@H]2CC[C@]2(C)[C@@H](O)CC[C@@H]12 | 0.205 | 1.26
CC(=O)[C@H]1CC[C@H]2[C@@H]3CCC4=CC(=O)CC[C@]4(C)[C@H]3CC[C@]12C | 100 | 100
